Laboratory results as given in ChEMBL document CHEMBL4145604, “Jizanpeptins, Cyanobacterial Protease Inhibitors from a Symploca sp. Cyanobacterium Collected in the Red Sea” (J Nat Prod, 2018).
pIC50: −log10 of the molar value. Active and inactive are the calls of the source. The calls are words filed in the database; no cut-off is given here. *1 amine or outer side, *2 acyl side, *3 side chain or, on linkers, in order; H or OH if unused. Where a SMILES comes first, the peptide text is derived from it. Bridges are numbered along the chain shown (N, C = ends). [ ]: non-standard residue; d: D form. The star is where a group is joined. Ahp(3S,6R)alloIle = CC[C@@H](C)[C@@H](C(=O)[*:2])N1C(=O)[C@@H](N[*:1])CC[C@H]1O; Propanoyl(2R-OMe,3-OSO3H) = CO[C@H](COS(=O)(=O)O)C(=O)*; NMeTyr(3-Br,OMe) = CN[C@@H](Cc1ccc(OC)c(Br)c1)C(=O)O; Cit = NC(=O)NCCC[C@H](N)C(=O)O; Butyryl = CCCC(=O)*

Key:
Trypsin = Trypsin (Homo sapiens, UniProt P07477+P07478+P35030); assay: Inhibition of trypsin (unknown origin) assessed as reduction in conversion of N-benzoyl-L-arginine ethyl ester hydrochloride to N-benzoyl-L-arginine incubated for 5 mins measured for 30 secs by spectrophotometric method; type: protein assay
[1] = (§1) Inhibition of chymotrypsin (unknown origin) assessed as reduction in conversion of N-benzoyl-L-tyrosine ethyl ester to N-benzoyl-L-tyrosine incubated for 3 mins measured for 30 secs by spectrophotometric method; design: species or system Homo sapiens
Homo sapiens [2] = species: Homo sapiens; assay: Selectivity ratio of IC50 for chymotrypsin (unknown origin) to IC50 for trypsin (unknown origin)
NCI-H460 = assay: Antiproliferative activity against human NCI-H460 cells up to 3 uM after 72 hrs by MTT assay; type: functional, cell-based
Procedure, shortened: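 NCI-H460 cells exposed for 72 h to 30 nM–3 μM compound from DMSO stocks, final DMSO 0.1%; apratoxin A (30 nM) positive control; MTT viability end-point, vehicle-treated cells set as 100%.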

HeLa = assay: Antiproliferative activity against human HeLa cells up to 3 uM after 72 hrs by MTT assay; type: functional, cell-based
Homo sapiens [3] = species: Homo sapiens; assay: as §1

| Compound | IC50 (Trypsin) | pIC50 [1] | Ratio IC50 (Homo sapiens [2]) | Activity (NCI-H460) | Activity (HeLa) | inhibition (Trypsin) | inhibition (Homo sapiens [3]) |
| --- | --- | --- | --- | --- | --- | --- | --- |
| CC[C@@H](C)[C@H]1C(=O)N(C)[C@@H](Cc2ccc(OC)c(Br)c2)C(=O)N[C@@H]([C@@H](C)CC)C(=O)O[C@H](C)[C@H](NC(=O)[C@H](NC(=O)[C@@H](COS(=O)(=O)O)OC)C(C)C)C(=O)N[C@@H](CCCNC(=N)N)C(=O)N[C@H]2CC[C@@H](O)N1C2=O | 0.15 µM | < 5.00 | 10 to 66 | inactive | inactive |  |  |
| CC[C@@H](C)[C@H]1C(=O)N(C)[C@@H](Cc2ccc(OC)c(Br)c2)C(=O)N[C@@H]([C@@H](C)CC)C(=O)O[C@H](C)[C@H](NC(=O)[C@@H](NC(=O)[C@@H](COS(=O)(=O)O)OC)C(C)C)C(=O)N[C@@H](CCCCN)C(=O)N[C@H]2CC[C@@H](O)N1C2=O | 0.072 µM | 5.85 | 19 | inactive | inactive |  |  |
| CCCC(=O)N[C@H](CCC(N)=O)C(=O)N[C@@H]1C(=O)N[C@@H](CCCNC(N)=O)C(=O)N[C@H]2CC[C@@H](O)N(C2=O)[C@@H]([C@H](C)CC)C(=O)N(C)[C@@H](Cc2ccc(OC)c(Br)c2)C(=O)N[C@@H](C(C)C)C(=O)O[C@@H]1C (Butyryl-[dQ]T[Cit][Ahp(3S,6R)alloIle][NMeTyr(3-Br,OMe)]V; ester 2-C) |  |  |  | Active |  | Active | Active |
| CC[C@@H](C)[C@H]1C(=O)N(C)[C@@H](Cc2ccc(OC)c(Br)c2)C(=O)N[C@@H]([C@@H](C)CC)C(=O)O[C@H](C)[C@H](NC(=O)[C@@H](NC(=O)[C@@H](COS(=O)(=O)O)OC)[C@@H](C)CC)C(=O)N[C@@H](CCCCN)C(=O)N[C@H]2CC[C@@H](O)N1C2=O ({Propanoyl(2R-OMe,3-OSO3H)}-ITK[Ahp(3S,6R)alloIle][NMeTyr(3-Br,OMe)]I; ester 2-C) | 1 µM | < 5.00 | 10 to 66 | inactive | inactive |  |  |
| CC[C@@H](C)[C@H]1C(=O)N(C)[C@@H](Cc2ccc(OC)c(Br)c2)C(=O)N[C@@H]([C@@H](C)CC)C(=O)O[C@H](C)[C@H](NC(=O)[C@H](NC(=O)[C@@H](COS(=O)(=O)O)OC)C(C)C)C(=O)N[C@@H](CCCCN)C(=O)N[C@H]2CC[C@@H](O)N1C2=O | 0.19 µM | < 5.00 | 10 to 66 | inactive | inactive |  |  |
| CC[C@@H](C)[C@H]1C(=O)N(C)[C@@H](Cc2ccc(OC)c(Br)c2)C(=O)N[C@@H]([C@@H](C)CC)C(=O)O[C@H](C)[C@H](NC(=O)[C@H](NC(=O)[C@H](O)COS(=O)(=O)O)C(C)C)C(=O)N[C@@H](CCCCN)C(=O)N[C@H]2CC[C@@H](O)N1C2=O | 0.16 µM | < 5.00 | 10 to 66 | inactive | inactive |  |  |
